ChEMBL document CHEMBL1124532, “Angiotensin converting enzyme inhibitors: spirapril and related compounds” (J Med Chem, 1989)
Blank lines part the entries; values can stand above or below the molecule they belong to.

Key:
[1] = target: T1, Angiotensin-converting enzyme (Homo sapiens, UniProt P12821); experiment: (§1) Compound tested in vitro for inhibition of Angiotensin I converting enzyme
[2] = target: T2, Angiotensin-converting enzyme (Rattus norvegicus) (UniProt P47820); experiment: Compound tested in vivo for inhibition of Angiotensin I converting enzyme in rat; type: organism-based
T2 sequence (whole entry): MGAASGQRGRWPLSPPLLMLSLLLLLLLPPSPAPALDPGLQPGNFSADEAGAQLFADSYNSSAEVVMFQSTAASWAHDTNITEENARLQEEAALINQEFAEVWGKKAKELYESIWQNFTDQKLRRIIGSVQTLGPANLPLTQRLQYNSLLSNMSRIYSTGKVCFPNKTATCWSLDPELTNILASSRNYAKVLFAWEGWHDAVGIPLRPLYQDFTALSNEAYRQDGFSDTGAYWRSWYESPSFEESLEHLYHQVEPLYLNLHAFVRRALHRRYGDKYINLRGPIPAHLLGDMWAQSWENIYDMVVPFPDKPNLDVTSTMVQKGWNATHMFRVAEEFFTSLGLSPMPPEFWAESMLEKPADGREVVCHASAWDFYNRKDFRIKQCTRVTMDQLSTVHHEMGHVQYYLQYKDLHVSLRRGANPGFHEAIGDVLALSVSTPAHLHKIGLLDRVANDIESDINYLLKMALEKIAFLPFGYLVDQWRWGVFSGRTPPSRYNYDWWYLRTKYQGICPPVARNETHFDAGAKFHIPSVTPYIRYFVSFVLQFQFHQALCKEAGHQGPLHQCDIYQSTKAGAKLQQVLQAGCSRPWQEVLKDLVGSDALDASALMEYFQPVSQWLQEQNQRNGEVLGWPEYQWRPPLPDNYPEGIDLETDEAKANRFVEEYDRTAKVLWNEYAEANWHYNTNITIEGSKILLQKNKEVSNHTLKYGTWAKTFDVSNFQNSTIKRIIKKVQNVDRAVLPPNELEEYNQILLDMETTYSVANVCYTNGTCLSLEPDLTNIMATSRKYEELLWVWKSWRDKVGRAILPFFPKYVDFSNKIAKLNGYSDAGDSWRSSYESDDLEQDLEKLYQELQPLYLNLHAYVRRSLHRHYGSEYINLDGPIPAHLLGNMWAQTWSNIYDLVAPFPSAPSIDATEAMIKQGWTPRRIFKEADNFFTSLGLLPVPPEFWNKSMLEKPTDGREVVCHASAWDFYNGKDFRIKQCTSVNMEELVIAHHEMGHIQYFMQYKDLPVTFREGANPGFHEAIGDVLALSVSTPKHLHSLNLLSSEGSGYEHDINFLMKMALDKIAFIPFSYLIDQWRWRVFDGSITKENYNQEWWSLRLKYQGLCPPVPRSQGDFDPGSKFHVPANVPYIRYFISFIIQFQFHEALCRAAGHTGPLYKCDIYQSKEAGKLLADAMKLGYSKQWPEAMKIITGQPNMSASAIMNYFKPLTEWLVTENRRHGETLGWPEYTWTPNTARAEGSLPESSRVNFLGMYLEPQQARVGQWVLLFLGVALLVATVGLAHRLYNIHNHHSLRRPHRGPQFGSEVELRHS
Procedure, shortened: (§2)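 Male Sprague-Dawley rats (280–365 g) anesthetized with inactin (100 mg/kg ip) or dial urethane, with carotid blood pressure recorded. AI 1 µg/kg iv was given before and 5 min after each cumulative iv drug dose (3, 10, 30 µg/kg; EtOH/saline, ≤12% EtOH). Percent of control pressor response was regressed on log dose to give ID50 per animal, then averaged.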

[3] = target: T3, Angiotensin-converting enzyme (Rattus norvegicus, UniProt P47820); experiment: as §1
T3 sequence (P47820 whole entry): T2 sequence (whole entry)
Procedure, shortened: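 In vitro ACE inhibition by the Cushman–Cheung procedure using crude enzyme preparations whose batches varied over time. IC50 determined with a reference inhibitor run concurrently.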

[4] = target: T2, Angiotensin-converting enzyme (Rattus norvegicus); experiment: Compound tested in vivo for inhibition of angiotensin converting enzyme in rat; type: organism-based; procedure, shortened: as §2
Canis familiaris = organism: Canis familiaris; experiment: Compound was tested for its efficacy in dog; type: functional, Canis lupus familiaris
[5] = target: T1, Angiotensin-converting enzyme; experiment: Compound was tested for inhibitory activity against angiotensin converting enzyme when administered intravenously to anesthetized dogs; conditions: Canis lupus familiaris; target entry is the homologue from another species
[6] = Compound tested in vitro for inhibition of Angiotensin I converting enzyme in rat
Procedure, shortened: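 Cushman–Cheung method using crude ACE enzyme preparations, with batches varying over the study period. IC50 was determined, and a reference ACE inhibitor was assayed concurrently in each run.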

T1 sequence (P12821 whole entry): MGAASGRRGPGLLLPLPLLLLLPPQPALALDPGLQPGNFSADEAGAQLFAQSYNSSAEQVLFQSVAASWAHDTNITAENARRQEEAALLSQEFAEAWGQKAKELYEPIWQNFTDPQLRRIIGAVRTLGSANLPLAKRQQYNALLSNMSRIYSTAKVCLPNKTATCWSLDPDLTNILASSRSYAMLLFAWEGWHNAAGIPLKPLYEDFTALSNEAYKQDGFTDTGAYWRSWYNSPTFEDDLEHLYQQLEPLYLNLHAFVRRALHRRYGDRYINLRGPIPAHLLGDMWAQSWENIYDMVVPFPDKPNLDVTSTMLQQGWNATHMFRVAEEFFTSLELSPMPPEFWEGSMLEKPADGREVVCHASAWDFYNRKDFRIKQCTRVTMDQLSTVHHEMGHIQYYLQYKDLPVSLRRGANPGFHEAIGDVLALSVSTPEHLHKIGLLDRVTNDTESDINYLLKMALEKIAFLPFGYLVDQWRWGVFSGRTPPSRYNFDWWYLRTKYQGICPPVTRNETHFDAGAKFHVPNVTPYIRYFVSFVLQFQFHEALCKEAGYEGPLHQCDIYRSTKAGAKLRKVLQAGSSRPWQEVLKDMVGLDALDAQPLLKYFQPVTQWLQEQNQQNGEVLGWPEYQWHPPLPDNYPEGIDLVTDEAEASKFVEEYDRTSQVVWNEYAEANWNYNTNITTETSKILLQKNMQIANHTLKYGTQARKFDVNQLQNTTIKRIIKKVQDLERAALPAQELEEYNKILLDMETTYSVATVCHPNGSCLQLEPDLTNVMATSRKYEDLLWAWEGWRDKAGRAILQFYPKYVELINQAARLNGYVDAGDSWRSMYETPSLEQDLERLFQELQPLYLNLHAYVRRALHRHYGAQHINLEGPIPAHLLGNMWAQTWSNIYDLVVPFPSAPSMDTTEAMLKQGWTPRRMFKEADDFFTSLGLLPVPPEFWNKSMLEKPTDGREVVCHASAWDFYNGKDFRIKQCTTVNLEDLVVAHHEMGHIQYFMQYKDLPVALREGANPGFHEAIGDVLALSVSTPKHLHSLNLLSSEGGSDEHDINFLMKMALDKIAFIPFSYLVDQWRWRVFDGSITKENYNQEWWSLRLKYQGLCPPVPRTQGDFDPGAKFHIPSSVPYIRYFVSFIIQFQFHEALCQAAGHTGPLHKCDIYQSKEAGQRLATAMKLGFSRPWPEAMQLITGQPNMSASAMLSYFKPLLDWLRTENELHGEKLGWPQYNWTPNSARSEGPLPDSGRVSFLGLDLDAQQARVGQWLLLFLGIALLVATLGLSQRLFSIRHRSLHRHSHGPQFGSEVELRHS

SMILES: CCOC(=O)[C@H](CCc1ccccc1)NCC(=O)N1CC2(C[C@H]1C(=O)O)SCCS2
ID50 [2]: 0.221 mg/kg

SMILES: CCOC(=O)[C@H](CCc1ccccc1)N[C@@H](C)C(=O)N1CC2(C[C@H]1C(=O)O)SCCS2
IC50 [3]: 67 nM | ID50 [4]: 0.016 mg/kg | Efficacy (Canis familiaris): 0.3 mg/kg | ID50 [5]: 0.3 mg/kg

SMILES: NCCCC[C@H](N[C@@H](CCc1ccccc1)C(=O)O)C(=O)N1CCC[C@H]1C(=O)O [LISINOPRIL ANHYDROUS]
IC50 [6]: 1.2 nM

SMILES: C[C@H](N[C@@H](CCc1ccccc1)C(=O)O)C(=O)N1CCC[C@H]1C(=O)O
ID50 [2]: 0.015 mg/kg

SMILES: CCOC(=O)[C@H](CCc1ccccc1)N[C@@H](C)C(=O)N1CCC[C@H]1C(=O)O
ID50 [4]: 0.057 mg/kg

More lines, now with the values ahead:

IC50 [1]: 0.5 nM | ID50 [2]: 0.01 mg/kg
SMILES: NCCCC[C@H](N[C@@H](CCc1ccccc1)C(=O)O)C(=O)N1CC2(C[C@H]1C(=O)O)SCCS2

IC50 [1]: 200 nM | ID50 [2]: 0.01 mg/kg
SMILES: CCOC(=O)[C@H](CCc1ccccc1)N[C@@H](CCCCN)C(=O)N1CC2(C[C@H]1C(=O)O)SCCS2

IC50 [6]: 92 nM
SMILES: CCOC(=O)C(CCc1ccccc1)N[C@@H](C)C(=O)N1CC2(C[C@H]1C(=O)O)SCCS2 (stereo partly drawn)
